ABCG2 block: ABCG2 efflux pump inhibitors, primary screen, multiplex with ABCB1, IgMXP3 cells, flow cytometry. inhibition, % at 6.6 µM. Broad substrate specificity ATP-binding cassette transporter ABCG2 (Homo sapiens), Q9UNQ0. actives 0.1% (n = 190,000). JC-1 efflux;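 active = inhibition above 80%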;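 note: 0% = DMSO and 100% = nicardipine control wells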
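Assay system – ABCG2 IgMXP3 and barcoded ABCB1 CCRF-Adr cell mix · Input – 3 million cells/mL in well · Reagent – JC-1 fluorescent substrate · Compound – single test compound dose, 6.6 µM final · Timing – 10 min exposure at 25 °C with rotation, no wash · Detection – flow cytometry of retained JC-1 fluorescence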
ABCB1 inh: ABCB1 efflux pump inhibitors, primary screen, cell-based, multiplex, flow cytometry, ABCG2 counter-screen; actives 0.067% (n = 190,000); inhibition, % at 6.6 µM; CCRF-Adr cells, JC-1 efflux; ATP-dependent translocase ABCB1 (Homo sapiens), P08183; AID 1326, 2008; in the data active = inhibition above about 40%;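 note: 0% = vehicle and 100% = reference inhibitor; higher value means more JC-1 retained so stronger ABCB1 efflux block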
PKD1 kinase inh: inhibitors of human PKD1 kinase, biochemical, fluorescence polarization; Serine/threonine-protein kinase D1 (Homo sapiens), Q15139; PKD1 kinase fluorescence polarization assay; inhibition, % (test concentration not listed); actives 0.056% (n = 200,000); in the data active = inhibition above about 50%
Target sequence (Q15139 whole entry, looked up): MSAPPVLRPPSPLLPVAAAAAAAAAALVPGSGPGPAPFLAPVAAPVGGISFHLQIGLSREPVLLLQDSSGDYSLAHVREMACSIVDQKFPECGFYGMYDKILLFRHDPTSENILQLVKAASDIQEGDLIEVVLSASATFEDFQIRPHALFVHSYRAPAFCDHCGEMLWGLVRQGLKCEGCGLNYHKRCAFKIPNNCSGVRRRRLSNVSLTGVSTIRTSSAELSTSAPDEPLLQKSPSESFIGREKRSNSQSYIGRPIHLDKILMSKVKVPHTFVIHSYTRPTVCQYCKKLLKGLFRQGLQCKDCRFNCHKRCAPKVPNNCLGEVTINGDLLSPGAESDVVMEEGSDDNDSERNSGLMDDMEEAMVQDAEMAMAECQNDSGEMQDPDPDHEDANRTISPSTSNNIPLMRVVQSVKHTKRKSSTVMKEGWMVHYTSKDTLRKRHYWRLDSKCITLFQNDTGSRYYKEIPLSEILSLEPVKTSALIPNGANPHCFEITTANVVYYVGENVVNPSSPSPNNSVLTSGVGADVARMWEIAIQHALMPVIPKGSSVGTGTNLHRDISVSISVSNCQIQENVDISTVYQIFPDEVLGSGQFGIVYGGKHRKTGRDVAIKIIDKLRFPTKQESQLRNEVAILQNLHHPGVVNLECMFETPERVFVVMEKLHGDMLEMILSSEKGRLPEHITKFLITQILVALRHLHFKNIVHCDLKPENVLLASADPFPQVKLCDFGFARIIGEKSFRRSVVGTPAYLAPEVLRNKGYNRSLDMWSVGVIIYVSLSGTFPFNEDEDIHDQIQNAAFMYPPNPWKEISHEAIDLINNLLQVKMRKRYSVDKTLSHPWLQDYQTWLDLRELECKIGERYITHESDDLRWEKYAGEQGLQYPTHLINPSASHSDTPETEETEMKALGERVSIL
MT stabilizer: microtubule stabilizers in HeLa cells, primary screen, imaging, high-content imaging | HeLa tubulin immunostaining HCS, 24 h; share of cells brighter than vehicle mean+2SD | % tubulin-high responders, % at 10 µM | actives 0.83% (n = 200,000) | AID 2205, 2009;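 active = plate Z-score above 3 for both tubulin-high and condensed-nucleus cell shares, with cell loss under 80%, at 10 µM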;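 note: anti alpha tubulin signal scored within the nucleus-defined area of each cell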
bCat nuc transl: modulators of beta-catenin nuclear translocation, primary screen, imaging, HeLa cells, immunofluorescence, high-content. nuclear translocation activity, % at 5 µM. actives 0.3% (n = 190,000);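 active = nuclear translocation activity above 50% at 5 µM, with a well cell count of 50 or more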;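 note: per-cell ratio of nuclear to cytoplasmic median beta-catenin stain intensity; plate controls were DMSO negative control for no effect and GSK-3 inhibitor IX positive control for full effect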
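Test system: human HeLa cell line; Doses: 5 µM primary, 0.02–20 µM confirmation; Incubation: 24 h compound exposure, 37°C; Detection: beta-catenin immunofluorescence imaging with DAPI; Read-out: beta-catenin nuclear/cytoplasmic ratio, % activation.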
Numbers without * were called inactive; nt = no result shown. Shown are actives, neighbours in structure and some others; about 1% of the full set was active somewhere.

SMILES | ABCG2 block | ABCB1 inh | PKD1 kinase inh | MT stabilizer | bCat nuc transl
COc1ccc(-n2c(C)cc(C(=O)CSc3nnc(-c4ccoc4C)n3C)c2C)cc1 | 2.1 | 0.7 | -1.2 | 5.0 | -7.0
CC(C)c1cc(C(=O)O)n(-c2ccccc2)n1 | 4.6 | 1.3 | -2.5 | 1.2 | nt
O=C(NC1CC1)c1cccc(Nc2ccc(-c3ccc4c(c3)OCCO4)nn2)c1 | 0.7 | 0.1 | -5.4 | 4.3 | nt
CCOc1ccc(-c2cc(CCCC(=O)Nc3cccc(OC)c3)no2)cc1 | -0.1 | -2.3 | -5.5 | 23.3* | 99.7*
COc1ccc(-n2nnnc2/C=C\Nc2ccccc2C(=O)c2ccccc2)cc1 | 1.4 | 0.3 | -4.2 | 21.0* | 61.6*
CN=C1c2cc3cc(OC)ccc3n2CCN1Cc1ccccc1 | 1.1 | 0.1 | 5.5 | 39.6* | nt
CCN(CC)CCNc1ncnc2c1[nH]c1ccc(OC)cc12 | 2.9 | 0.9 | -0.1 | 2.4 | nt
CCCCCCCCCCCCCCCCn1cc[n+](C)c1 | -0.8 | 0.0 | -3.0 | 71.8* | 17.5
O=[N+]([O-])c1cc(-c2ncccn2)cs1 | 8.0 | 6.7 | -13.0 | 2.2 | nt
CCOc1ccc(Br)cc1/C(C)=N\NC1=NCCN1 | 3.3 | 0.5 | -0.6 | 34.6* | 81.5*
Cc1cc(C)c2nc(SCC(=O)N3CC(=O)Nc4ccccc43)c(C#N)cc2c1 | 7.0 | 1.7 | -6.3 | 10.1 | 43.9
CCOC(=O)Nc1ccc(S(=O)(=O)N2CCC(C)CC2)cc1 | 5.6 | 0.5 | -2.1 | 18.0* | 3.4
Cc1ccc(Cc2c(C)nc3nc(SCC(=O)NCc4ccco4)nn3c2C)cc1 | 0.6 | 0.6 | -19.8 | 22.0* | 155.9*
Cc1onc(-c2c(Cl)cccc2Cl)c1C(=O)N1CCN(c2ncccn2)CC1 | 1.9 | 2.7 | 2.1 | 1.4 | -0.8
Cc1cc(C(=O)CSc2nnc(NCc3ccccc3)s2)c(C)n1C | 54.3 | 2.4 | -11.5 | 46.4 | 111.0*
O=C(N/N=C/c1cccc(Cl)c1Cl)Nc1ccccc1 | 3.2 | 0.2 | 14.9 | 1.1 | -3.1
N=c1c2c(ncn1Cc1ccco1)Oc1c(ccc3ccccc13)C2c1ccccc1 (configuration not stated) | 6.8 | 5.4 | 5.8 | 12.0* | 7.3
O=C(N/N=C/c1ccccc1)c1n[nH]c2c1CCCC2 | 6.2 | 0.2 | -6.0 | 3.5 | -0.2
O=C(/C=C/c1ccc(N2CCC(c3ccccc3)=N2)cc1)c1ccccc1 | 81.2* | 75.0* | -10.4 | 3.4 | nt
COc1ccc(N2CCN(C(=O)c3c(-c4ccccc4)noc3C)CC2)cc1 | 2.3 | 0.6 | -11.4 | 4.8 | -3.8
COc1ccccc1NC(=O)C1CCCN(c2nc(C)cc(C)n2)C1 (configuration not stated) | 11.1 | 0.8 | -2.0 | 4.8 | -5.2
C=CCN(c1ccccc1C(=O)O)S(=O)(=O)/C=C/c1ccccc1 | -0.1 | 0.3 | 9.1 | 3.4 | -2.8
Cc1nc2ncccn2c1-c1csc(Nc2ccc(O)cc2)n1 | 1.3 | 0.2 | -3.6 | 4.2 | 11.8
COc1ccc(CN2C(=O)c3ccccc3C2=O)cc1C(=O)OC(C)C(=O)NC(N)=O (configuration not stated) | 3.1 | 2.4 | -4.4 | 4.0 | nt
COc1ccc(C(=O)Nc2ccccc2C(=O)N/N=C/c2ccco2)cc1 | 6.8 | 1.4 | 5.2 | 3.1 | nt
SMILES | ABCG2 block | ABCB1 inh | PKD1 kinase inh | MT stabilizer | bCat nuc transl
O=C(/C=C/c1c(Cl)cccc1Cl)N1CCN(c2ncccn2)CC1 | 20.3 | 1.9 | -2.8 | 1.8 | 1.9
CC(C)c1ccc(/C=N/NC(=O)c2ccccc2Cl)cc1 | 12.0 | 0.5 | 0.5 | 23.5* | -1.0
CCOc1cc(C(=O)N/N=C\c2cn(CC)nc2C)cc(OCC)c1OCC | 13.0 | 0.9 | 2.4 | 2.0 | nt
O=C(N/N=C/c1cccs1)c1n[nH]c2c1CCC2 | 15.9 | 0.1 | 0.2 | 25.3* | 0.3
COc1cc(C(=O)OCC(C)=O)ccc1OCc1c(C)noc1C | 7.8 | 0.7 | -4.0 | 31.1* | 45.0
COc1ccc(CC(=O)Nc2cccc(S(=O)(=O)N3CCCCCC3)c2)cc1OC | 0.0 | 3.0 | -10.6 | 1.6 | 0.0
Cc1ccc(NC(=O)NNC(=O)Cn2nc(-c3ccccc3)c(-c3ccccc3)c(C#N)c2=O)cc1 | -0.1 | -0.2 | 4.3 | 27.1* | -0.4
CCN(CC)c1ccc2c(c1)OC(N)=C(C#N)C2c1cccnc1 (configuration not stated) | 1.7 | 0.7 | -0.5 | 20.3* | 65.4*
CCCCCCNc1c([N+](=O)[O-])c(=O)sc2ccccc12 | 2.8 | -0.2 | -3.4 | 4.9 | 0.9
O=C(CSc1nnc(-c2ccc(F)cc2)c2ccccc12)Nc1ccccc1Cl | 6.4 | 0.6 | 1.3 | 5.0 | 2.3
CC1c2[nH]c3ccccc3c2CCN1C(=O)Nc1ccccc1 (configuration not stated) | 2.1 | 0.7 | 0.8 | 42.7* | 4.9
CCOc1ccc(C2=Nc3ccccc3C(c3ccc(N4CCOCC4)cc3)=NN2)cc1 | 1.2 | 0.8 | 1.0 | 35.3* | nt
CC(C)(C)c1oc(C(=O)O)cc1CN1CCOCC1 | nt | nt | nt | nt | 0.4
Cc1c(C#N)c(N)nc(Cl)c1C#N | 6.3 | 0.8 | 115.4* | 4.6 | 1.0
Cn1c(-c2ccc3c(c2)OCO3)cnc1NCc1ccccc1 | 3.9 | 0.7 | -3.6 | 20.5* | 4.4
Cc1cccc(-n2c3nc(=O)[nH]c(=O)c-3cc3cc([N+](=O)[O-])ccc32)c1 | 6.8 | 0.6 | 12.1 | 10.0 | 2.5
CCc1ccc(Nc2cc(=O)n(C3CCCCC3)c(=O)[nH]2)cc1 | 9.4 | 0.6 | -2.8 | 3.1 | nt
CCOC(=O)C1=C(C)N=C2SC=C(C)N2C1c1ccc(OC)cc1 (configuration not stated) | 3.2 | 1.2 | -3.6 | 12.2* | 15.8
CCn1ncc(C2=NOC(C(=O)NCc3ccc(Cl)cc3)C2)c1C (configuration not stated) | 6.7 | 0.9 | 2.2 | 12.6 | 277.6*
Cc1cc(N2CCCCC2)nc(NCc2ccccc2)n1 | -0.2 | -0.1 | 4.3 | 17.3* | 2.2
NC(=O)c1ccc2c(=O)n3c(-c4cc(Cl)c(N)c(Cl)c4)csc3nc2c1 | nt | nt | nt | nt | 66.4*
COc1cc(OC)c(-c2c3cc(O)c(=O)cc-3oc3cc(O)c(O)cc23)cc1OC | -0.3 | 0.4 | 11.2 | 12.3 | 4.7
CCCC1=Nc2cc(C(=O)NCCCOCC)ccc2Sc2ccccc21 | 19.7 | 0.5 | -14.2 | 15.0 | 104.7*
